The record followed here is ChEMBL document CHEMBL1125370, “Cardiotonic agents. Synthesis and cardiovascular properties of novel 2-arylbenzimidazoles and azabenzimidazoles” (J Med Chem, 1992).

Calls of active or inactive are those of the source. The calls are words filed in the database; no cut-off is given here.

For experiment [1], the system named is Canis familiaris. As to the kind of experiment: In vivo hypotension in anesthetized dog, expressed as the dose of the drug producing a 25% decrease in diastolic arterial pressure (DAP) from control value. Format: functional. The following applies: Canis lupus familiaris, Artery.
Experiment [2] has as its system Canis familiaris. As to the kind of experiment: In vivo contractility in anesthetized dog expressed as dose which produced a 50% increase in dP/dt max from the control value. In kind it is functional, Canis lupus familiaris.
The species entered for experiment [3] is Cavia porcellus. As to the kind of experiment: The compound was tested in vitro for inotropic activity in isolated left atria from guinea pig;No effect at a maximal concentration of 50 uM,. In kind it is functional. Put shortly:
(§1)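 Isolated left atria preparation. Tension max is the maximal increase in developed tension. […] EC50 was not calculated when tension max was below 250 mg. Bracketed values give the maximal concentration used, and no effect was recorded up to that concentration. Values are means ± SEM.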

The species entered for experiment [4] is Cavia porcellus. As to the kind of experiment: The compound was tested in vitro for inotropic activity expressed as the maximal increase in developed tension. in isolated left atria from guinea pig;No effect at a maximal concentration of 50 uM. In kind it is functional. The method, boiled down: (§2)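 Isolated left atria preparation. Tension max is the maximal increase in developed tension. Bracketed values give the maximal concentration used, and no effect was recorded up to that concentration. Values are means ± SEM.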

For experiment [5], the species on record is Cavia porcellus. As to the kind of experiment: The compound was tested in vitro for inotropic activity in isolated left atria from guinea pig. No effect at a maximal concentration of 20 uM,. In kind it is functional. The method, boiled down: as §1
For experiment [6], the species on record is Cavia porcellus. As to the kind of experiment: The compound was tested in vitro for inotropic activity expressed as the maximal increase in developed tension. in isolated left atria from guinea pig,No effect at a maximal concentration of 20 uM. Format: functional. The method, boiled down: as §1
In experiment [7] the test system is Canis familiaris. The experiment is described as follows: In vivo hypotension in anesthetized dog expressed as the dose of the drug producing a 25% decrease in DAP from control valueNo effect at a maximal concentration of 50 uM. In kind it is functional. Conditions: Canis lupus familiaris.
The species entered for experiment [8] is Cavia porcellus. As to the kind of experiment: In vitro inotropic activity in isolated left atria from guinea pig. Format: functional. The method, boiled down: as §2
For experiment [9], the system named is Canis familiaris. The experiment is described as follows: In vivo contractility in anesthetized dog expressed as dose which produced a 50% increase in dP/dt max from the control value. Format: functional. The following applies: Canis lupus familiaris.
The species entered for experiment [10] is Cavia porcellus. The experiment is described as follows: In vitro inotropic activity expressed as the maximal increase in developed tension in isolated left atria from guinea pig. In kind it is functional. Put shortly: as §2
For experiment [11], the species on record is Cavia porcellus. As to the kind of experiment: The compound was tested in vitro for chronotropic activity in isolated right atria from guinea pig;No effect at a maximal concentration of 50 uM. Format: functional. The method, boiled down: (§3)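 Isolated right atria, chronotropic read-out. Rate max is the maximal increase in rate, in beat/min. It comes from three to six experiments and was not calculated when rate max was below 30 beat/min. Bracketed values give the maximal concentration used. Means ± SEM.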

In experiment [12] the test system is Canis familiaris. As to the kind of experiment: In vivo contractility in conscious dog expressed as dose which produced a 50% increase in dP/dt max from the control value;No effect up to 1 mg/kg. In kind it is functional, organism-based. More on the design: dose 1 mg/kg. Conditions: Canis lupus familiaris. Put shortly:
(§4)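 Male beagles (12–15 kg) carried a Königsberg transducer implanted in the left ventricle to record dP/dt max and arterial pressure. Drug or placebo was given by gastric tube as a 1% gum arabic suspension. Effects were followed for 5 h.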

The test system of experiment [13] is Canis familiaris. As to the kind of experiment: In vivo contractility in conscious dog expressed as dose which produced a 50% increase in dP/dt max from the control value. In kind it is functional. The following applies: Canis lupus familiaris. Put shortly:
as §4

For experiment [14], the species on record is Cavia porcellus. The experiment is described as follows: The compound was tested in vitro for chronotropic activity in isolated right atria from guinea pig. Format: functional. Put shortly: as §3
Experiment [15] is filed under the species Cavia porcellus. The experiment is described as follows: The compound was tested in vitro for chronotropic activity expressed as the maximal increase in beat/min in isolated right atria from guinea pig.

One may read the EC50 as the concentration at which the effect is half-maximal. A lower EC50 goes with a more potent agent. With `Cc1cc2[nH]c(-c3ccc(-n4ccnc4)cc3)nc2cc1-n1ccnc1.Cl.O`, in the experiment with Canis familiaris [1], the ED25 is greater than 3 mg/kg. This molecule also gave a Contractility in the experiment with Canis familiaris [2] greater than 3 mg/kg. The EC50 result in the experiment listed under Cavia porcellus [3] is given as “Not Active”. In the experiment filed under Cavia porcellus [4], the Ionotropic activity entry is “inactive”.

In the case of `c1ccc(Nc2ncccc2-c2nc3cc(-n4ccnc4)ccc3[nH]2)cc1`, the EC50 result in the experiment filed under Cavia porcellus [5] is given as “Not Active”. In addition, the Ionotropic activity result in the experiment filed under Cavia porcellus [6] was “inactive”.

Usually ED50 stands for the dose at which the effect has come halfway, by size or by number of responders. Take `c1ccc(-c2nc3cc(-n4ccnc4)ccc3[nH]2)nc1`: the ED25 with Canis familiaris [7] amounted to 3 mg/kg. The EC50 in the experiment filed under Cavia porcellus [8] is greater than 50 µM; in the experiment listed under Cavia porcellus [11] it was “Not Active”. Moreover, in the experiment on Canis familiaris [9], the ED50 is greater than 3 mg/kg. For the same molecule, the Ionotropic activity in the experiment listed under Cavia porcellus [10] was determined as 170 mg.

As for `c1cc(-c2nc3c[nH]c(-n4ccnc4)nc-3n2)ccn1`, in the experiment on Canis familiaris [12], the ED50 entry is “inactive”.

As to `Cc1[nH]c(=O)c(C#N)cc1-c1ccncc1` [MILRINONE], the concentration giving a half-maximal response (EC50) in the experiment listed under Cavia porcellus [8] was 4.7 µM; in the experiment listed under Cavia porcellus [14], 22 µM. The values for the 50% effective dose (ED50) in the experiment on Canis familiaris [9] and in the experiment with Canis familiaris [13] were 0.15 mg/kg and 2 mg/kg, respectively. In addition, the Ionotropic activity in the experiment listed under Cavia porcellus [10] stood at 580 mg. In addition, in the experiment on Canis familiaris [1], the ED25 stood at 1 mg/kg. Also, in the experiment listed under Cavia porcellus [15], the Rate max stood at 70 beats min-1.

For `O=C1CCC(c2ccc(Nc3ccncc3)cc2)=NN1` [SENAZODAN], the EC50 came to 34 µM in the experiment filed under Cavia porcellus [8] and 20 µM in the experiment filed under Cavia porcellus [14]. Further, the ED50 turned out to be 0.009 mg/kg in the experiment on Canis familiaris [9] and 0.1 mg/kg in the experiment on Canis familiaris [13]. The molecule further had an Ionotropic activity in the experiment filed under Cavia porcellus [10] of 410 mg. In addition, the ED25 with Canis familiaris [1] was found to be 0.1 mg/kg. For the same molecule, the Rate max in the experiment listed under Cavia porcellus [15] was 39 beats min-1.

As for `COc1cc([S+](C)[O-])ccc1-c1nc2cccnc2[nH]1` (stereo not drawn) [SULMAZOLE], the values for the concentration for a half-maximal effect (EC50) in the experiment filed under Cavia porcellus [8] and in the experiment filed under Cavia porcellus [14] were 31 µM and 100 µM, respectively. The values for the ED50 with Canis familiaris [9] and in the experiment with Canis familiaris [13] were 1 mg/kg and 10 mg/kg, respectively. This molecule also registered an Ionotropic activity in the experiment listed under Cavia porcellus [10] of 600 mg. Besides, in the experiment on Canis familiaris [1], the ED25 was determined as 5 mg/kg. For the same molecule, in the experiment listed under Cavia porcellus [15], the Rate max is reported as 88 beats min-1.
